Results on 26 compounds are retold here after ChEMBL document CHEMBL2396601, “Synthesis and antiprotozoal activity of dicationic m-terphenyl and 1,3-dipyridylbenzene derivatives” (J Med Chem, 2013).

The nature of data set [1]: Selectivity index, ratio of IC50 for rat L6 cells to IC50 for Trypanosoma cruzi Tulahuen C2C4. The note with it: read-out: Ratio IC50. Type of data set: toxicity, cell-based. The procedure, abridged:
(§1)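 Selectivity index is IC50 against L6 rat myoblast cells divided by IC50 against the named parasite.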

Another data set relates to L6. Briefly: Cytotoxicity against rat L6 cells after 72 hrs by Alamar Blue assay. Format: cell-based. The following applies: L6, 72 h. The procedure, abridged: (§2)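 Uses T. b. rhodesiense STIB900, T. cruzi Tulahuen C2C4 LacZ intracellular amastigotes, or L6 rat myoblasts depending on line.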
Data set [2] deals with Trypanosoma brucei rhodesiense. The data set is described as follows: Antiprotozoal activity against Trypanosoma brucei rhodesiense STIB900 after 72 hrs by Alamar Blue assay. Type of data set: functional, organism-based. The note with it: Trypanosoma brucei, STIB900, 72 h. The procedure, abridged: as §2
Data set [3] in a line: Selectivity index, ratio of IC50 for rat L6 cells to IC50 for Plasmodium falciparum K1. Format: toxicity, cell-based. The note with it: for selectivity ratio: L6 cells, read-out: Ratio IC50. In a few lines: as §1
The next data set concerns Plasmodium falciparum. The data set is described as follows: Antiprotozoal activity against chloroquine-resistant Plasmodium falciparum K1 after 48 hrs by [3H]-hypoxanthine incorporation assay. Type of data set: functional, organism-based. The following applies: Plasmodium falciparum, K1.
Data set [4] is described as follows: Selectivity index, ratio of IC50 for rat L6 cells to IC50 for Trypanosoma brucei rhodesiense STIB900. Format: toxicity, cell-based. The following applies: for selectivity ratio: L6 cells, read-out: Ratio IC50. In a few lines: as §1
Another data set concerns Trypanosoma cruzi. The data set is described as follows: Antiprotozoal activity against intracellular amastigote form of Trypanosoma cruzi Tulahuen C2C4 expressing LacZ infected in rat L6 cells after 48 hrs. Format: functional, organism-based. The following applies: Tulahuen C2C4, L6, 48 h. The procedure, abridged:
as §2

Data set [5] relates to Trypanosoma brucei rhodesiense. The data set is described as follows: Antiprotozoal activity against Trypanosoma brucei rhodesiense STIB900 infected in NMRI mouse assessed as host mean survival days at 5 mg/kg, ip qd for 4 days. Format: functional. The following applies: route intraperitoneal. The procedure, abridged: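 Acute-stage HAT mouse model infected with STIB900. Cure means survival to 60 days after infection with no parasitemia relapse. Mean survival days are counted from infection and use every mouse: relapsed mice, plus cured mice entered as >60 days.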

Data set [6] has as its system Trypanosoma brucei rhodesiense. Briefly: Antiprotozoal activity against Trypanosoma brucei rhodesiense STIB900 infected in NMRI mouse assessed as reduction of parasitemia relapse at 5 mg/kg, ip qd for 4 days. Type of data set: functional, organism-based. The arrangement: dose 5 mg/kg. In a few lines: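 Mouse model of acute (early) stage HAT with T. b. rhodesiense STIB900, groups of 4 mice. Amidines dosed intraperitoneally, 4 daily doses of 5 mg/kg or single doses; prodrugs dosed orally, 4 daily doses of 25 mg/kg. Cure means survival to 60 days after infection with no parasitemia relapse. Mean survival days counts all mice, with cured mice scored as >60 days.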

Calls of active or inactive are those of the source. The calls are words filed in the database; no cut-off is given here.

For the compound `CC(C)NC(=N)c1cccc(-c2cccc(-c3cccc(C(=N)NC(C)C)c3)c2)c1`, the figures for the selectivity ratio in data set [1], in data set [3] and in data set [4] were over 1, over 4190 and over 243, respectively. The IC50 in the data set on L6 was over 150000 nM; in [2], 617 nM; in the data set on Plasmodium falciparum it was 31 nM; in the data set on Trypanosoma cruzi, 141000 nM.
Take `COc1cc(-c2ccc(C(=N)N)cc2)cc(-c2ccc(C(=N)N)cc2)c1.Cl.Cl`: the selectivity ratio in [1] is under 1; in [3], 693; in [4] it was 7270. Moreover, the IC50 was found to be 33000 nM in the data set on L6, 5 nM in data set [2], 48 nM with Plasmodium falciparum and 59100 nM with Trypanosoma cruzi. Moreover, the MSD in data set [5] is over 38 days.
With `Cl.Cl.N=C(N)c1ccc(-c2cc(O)cc(-c3ccc(C(=N)N)cc3)c2)cc1`, the figures for the selectivity ratio in data set [1], in data set [3] and in data set [4] were under 1, over 3950 and over 37500, respectively. The IC50 in the data set with L6 is over 150000 nM; in data set [2] it was 4 nM; in the data set on Plasmodium falciparum, 38 nM; in the data set on Trypanosoma cruzi it was over 150000 nM. The MSD in [5] is over 41.25 days.
In the case of `CC1(C)CN=C(c2ccc(-c3cc(-c4ccc(C5=NCC(C)(C)CN5)cc4)cc([N+](=O)[O-])c3)cc2)NC1`, the IC50 with L6 was over 150000 nM; in [2], 692 nM; in the data set with Plasmodium falciparum it was 3 nM; in the data set with Trypanosoma cruzi, over 150000 nM. Also, the selectivity ratio in data set [3] was over 46800; in data set [4], over 217.
With `C[C@@H]1CC[C@H]2[C@@H](C)C(=O)O[C@@H]3O[C@@]4(C)CC[C@@H]1[C@]32OO4` [ARTEMISININ], the figures for the IC50 in the data set on L6 and in the data set on Plasmodium falciparum were 150000 nM and 4 nM, respectively. Moreover, the selectivity ratio in [3] amounted to 34900.
In the case of `N=C(N)c1cncc(-c2cccc(-c3cncc(C(=N)N)c3)c2)c1`, the IC50 in the data set on L6 is over 150000 nM; in [2], 527 nM; in the data set on Plasmodium falciparum, 58 nM; in the data set with Trypanosoma cruzi, over 150000 nM. Besides, the selectivity ratio in data set [3] was over 2580; in data set [4], over 285.
As for `CC(=O)O.N=C(N)c1ccc(-c2cccc(-c3ccc(C(=N)N)cn3)c2)nc1`, the IC50 with L6 was over 150000 nM; in [2], 22 nM; with Plasmodium falciparum, 45 nM; with Trypanosoma cruzi, over 150000 nM. For the same compound, the “Ratio IC50” value in [3] (l6) is recorded as over 3339; in data set [4] (l6) it was over 6856. Besides, the MSD in [5] is over 60 days.
Regarding `N=C(N)c1ccc(OCCCCCOc2ccc(C(=N)N)cc2)cc1` [PENTAMIDINE], in data set [5], the MSD was over 38 days.
In the case of `CC1(C)CN=C(c2cccc(-c3cccc(-c4cccc(C5=NCC(C)(C)CN5)c4)c3)c2)NC1`, the selectivity ratio in data set [1] was determined as 1; in data set [3], 9500; in data set [4] it was 70. Also, the IC50 in the data set with L6 is 56600 nM; in data set [2], 809 nM; with Plasmodium falciparum it was 6 nM; with Trypanosoma cruzi it was 45400 nM.
`Nc1nc(N)nc(Nc2ccc([As]3SCC(CO)S3)cc2)n1` (centres undefined) [MELARSOPROL]: the MSD in [5] is over 60 days. Also, the result in data set [6] was Active.
For the compound `Cl.Cl.N=C(N)c1ccc(-c2cccc(-c3cccc(C(=N)N)c3)c2)cc1`, the selectivity ratio in [1] is 1; in data set [3] it was 1950; in data set [4], 544. The IC50 in the data set with L6 turned out to be 28500 nM; in data set [2], 52 nM; in the data set on Plasmodium falciparum, 15 nM; in the data set with Trypanosoma cruzi, 27100 nM. Also, the MSD in [5] is 34.75 days. In addition, in data set [6], the outcome was inactive.
Consider `Cl.Cl.c1cc(-c2ccc(C3=NCCN3)cc2)cc(-c2ccc(C3=NCCN3)cc2)c1`, for which the selectivity ratio in data set [1] was under 1; in [3] it was 35; in [4], 37. The IC50 with L6 amounted to 2550 nM; in [2], 68 nM; with Plasmodium falciparum, 73 nM; in the data set with Trypanosoma cruzi it was 18900 nM. The MSD in data set [5] was 9.25 days. For the same compound, the result in data set [6] was inactive.
Take `c1cc(C2=NCCN2)cc(-c2cccc(-c3cccc(C4=NCCN4)c3)c2)c1`: the selectivity ratio is 2 in data set [1], 51 in data set [3] and 20 in [4]. In addition, the IC50 in the data set on L6 was found to be 31700 nM; in data set [2], 1600 nM; in the data set with Plasmodium falciparum, 619 nM; in the data set with Trypanosoma cruzi, 20400 nM.
`N=C(N)c1ccnc(-c2cccc(-c3cc(C(=N)N)ccn3)c2)c1`: the IC50 in the data set on L6 is over 150000 nM; in data set [2], 1170 nM; in the data set on Plasmodium falciparum, 77 nM; with Trypanosoma cruzi it was over 150000 nM. The selectivity ratio in data set [3] is over 1940; in [4], over 128.
On to `CC1(C)CN=C(c2ccc(-c3cccc(-c4ccc(C5=NCC(C)(C)CN5)cc4)c3)cc2)NC1`, for which the selectivity ratio in data set [1] is under 1; in [3], 49300; in data set [4], 871. In addition, the IC50 with L6 is 122000 nM; in data set [2], 140 nM; in the data set with Plasmodium falciparum it was 2 nM; with Trypanosoma cruzi, 151000 nM.
In the case of `Cl.Cl.Cl.N=C(N)c1ccc(-c2cc(Cl)cc(-c3ccc(C(=N)N)cc3)c2)cc1`, the selectivity ratio in data set [1] is under 1; in data set [3] it was 561; in data set [4], 700. The IC50 is 21900 nM in the data set on L6, 31 nM in [2], 39 nM with Plasmodium falciparum and 65500 nM with Trypanosoma cruzi. The MSD in data set [5] turned out to be 15.25 days. Moreover, in data set [6], the result was inactive.
Take `COc1cc(-c2cccc(C(=N)N)c2)cc(-c2cccc(C(=N)N)c2)c1.Cl.Cl`: the selectivity ratio in data set [1] is 2; in data set [3], 4960; in [4], 4700. Further, the IC50 stood at 137000 nM in the data set with L6, 29 nM in data set [2], 28 nM in the data set with Plasmodium falciparum and 55900 nM with Trypanosoma cruzi. Further, the MSD in [5] turned out to be 10 days. In addition, the result in data set [6] was inactive.
As for `N=C(N)c1ccc(-c2cc(Cl)cc(-c3cccc(C(=N)N)c3)c2)cc1`, the selectivity ratio in data set [1] is under 1; in [3], 1250; in data set [4], 130. Besides, the IC50 in the data set with L6 came to 12700 nM; in data set [2], 97 nM; in the data set with Plasmodium falciparum it was 10 nM; with Trypanosoma cruzi, 46600 nM.
For the compound `N=C(N)c1ccc(-c2ccc(-c3ccc(C(=N)N)cc3)o2)cc1` [FURAMIDINE], the IC50 in data set [2] worked out at 3 nM; in the data set on Plasmodium falciparum, 14 nM; with Trypanosoma cruzi it was 23300 nM. In [5], the MSD is over 46 days.
Regarding `Cl.Cl.N=C(N)c1ccc(-c2cc(N)cc(-c3ccc(C(=N)N)cc3)c2)cc1`, the results for the selectivity ratio in [1], in data set [3] and in data set [4] were over 1, over 1100 and over 39800, respectively. Besides, the IC50 in the data set with L6 is over 150000 nM; in data set [2], 4 nM; in the data set on Plasmodium falciparum it was 136 nM; in the data set on Trypanosoma cruzi, 149000 nM. Also, the MSD in data set [5] is over 35 days. The outcome in data set [6] was inactive.
`O=C(Cn1ccnc1[N+](=O)[O-])NCc1ccccc1` [BENZNIDAZOLE]: the selectivity ratio in data set [1] was determined as 115. The IC50 is over 150000 nM in the data set with L6 and 1300 nM with Trypanosoma cruzi.
In the case of `Cl.Cl.N=C(N)c1cccc(-c2cccc(-c3cccc(C(=N)N)c3)c2)c1`, the selectivity ratio in data set [1] came out at 4; in [3] it was 3320; in data set [4], 2270. Besides, the IC50 in the data set on L6 was 125000 nM; in data set [2], 55 nM; in the data set on Plasmodium falciparum, 38 nM; in the data set with Trypanosoma cruzi, 35000 nM. Further, in data set [5], the MSD is 18.5 days. Further, the result in [6] was inactive.
As for `N=C(N)c1cccc(-c2cc(Cl)cc(-c3cccc(C(=N)N)c3)c2)c1`, the selectivity ratio in data set [1] is under 1; in data set [3], 944; in data set [4], 709. Also, the IC50 in the data set with L6 turned out to be 30900 nM; in data set [2], 44 nM; in the data set on Plasmodium falciparum it was 33 nM; with Trypanosoma cruzi it was 50200 nM.
In the data set on L6, `CCN(CC)CCCC(C)Nc1ccnc2cc(Cl)ccc12` (centres undefined) [CHLOROQUINE] registered an IC50 of 76500 nM.
In the case of `Cl.Cl.N=C(N)c1ccc(-c2cc(-c3ccc(C(=N)N)cc3)cc([N+](=O)[O-])c2)cc1`, the selectivity ratio in data set [1] was over 2; in data set [3] it was over 8380; in [4], over 7480. For the same compound, the IC50 with L6 is over 150000 nM; in [2] it was 20 nM; in the data set with Plasmodium falciparum, 18 nM; in the data set on Trypanosoma cruzi, 57200 nM. Also, the MSD in data set [5] came to 20 days. In data set [6], the outcome was inactive.
Regarding `CC(C)NC(=N)c1ccc(-c2cccc(-c3ccc(C(=N)NC(C)C)cc3)c2)cc1.Cl.Cl`, the results for the selectivity ratio in data set [1], in [3] and in [4] were under 1, 6580 and 2160, respectively. Besides, the IC50 in the data set with L6 was 102000 nM; in data set [2], 47 nM; in the data set with Plasmodium falciparum, 16 nM; in the data set with Trypanosoma cruzi, over 150000 nM. Besides, the MSD in data set [5] stood at 13.5 days. Further, the result in data set [6] was inactive.
